{"source": "ChEMBL document CHEMBL2150950", "about": "“Effect of 4-aryl-2-methyl-5-nitro-1,4-dihydropyridine-3-carboxylates on the guinea pig papillary muscle and isolated human vena saphena magna that is used for coronary artery bypass grafting” (2011)", "key": {"[1]": {"experiment": "Ionotropic effect in guinea pig right ventricle papillary muscles assessed as contraction force at 10^-6 M by force transduction assay relative to untreated control (reference value: 100%)", "format": "functional, Cavia porcellus, Papillary muscle"}, "[2]": {"experiment": "Ionotropic effect in guinea pig right ventricle papillary muscles assessed as contraction force at 10^-7 M by force transduction assay relative to untreated control (reference value: 100%)", "format": "functional, Cavia porcellus, Papillary muscle"}, "[3]": {"experiment": "Vasodilatory activity in human vena saphena magna assessed as reduction in phenylephrine-induced smooth muscle contraction at 0.1 uM", "format": "functional", "parameters": "scale not given: the % may be the effect or the level left", "in_short": "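Saphenous vein rings came from 37 CABG patients. They were bathed in Tyrode's solution (mM: NaCl 137, KCl 5.4, CaCl2 1.8, MgCl2 0.9, Tris HCl 10, glucose 5; pH 7.4), equilibrated 45–60 min and washed every 15 min. Rings were precontracted with 10^-4 M phenylephrine, then given cumulative test agent at 10^-7 to 10^-4 M. Isometric relaxation was recorded, as means ± SE.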"}, "[4]": {"experiment": "(§1) Ionotropic effect in guinea pig ventricle papillary muscles assessed as lengthening of 90% repolarized cardiac action potential duration time at 10^-4 M by microelectrode technique relative to untreated control (reference value: 209 to 222 APD50 ms) in presence of 3.1 x 10^-6 M inward rectifier current blocker BaCl2", "format": "functional, Cavia porcellus"}, "[5]": {"experiment": "as §1, with “10^-5” for “10^-4”", "format": "functional, Cavia porcellus"}, "[6]": {"experiment": "as §1, with “50%” for “90%”, “10^-5” for “10^-4”, “180” for “209”, “192” for “222”", "format": "functional, Cavia porcellus"}, "[7]": {"experiment": "as §1, with “50%” for “90%”, “10^-6” for “10^-4”, “180” for “209”, “192” for “222”", "format": "functional, Cavia porcellus"}, "[8]": {"experiment": "as §1, with “50%” for “90%”, “10^-7” for “10^-4”, “180” for “209”, “192” for “222”", "format": "functional, Cavia porcellus"}, "[9]": {"experiment": "as §1, with “25%” for “90%”, “120” for “209”, “131 APD25” for “222 APD50”", "format": "functional, Cavia porcellus"}, "[10]": {"experiment": "as §1, with “10%” for “90%”, “52” for “209”, “54 APD10” for “222 APD50”", "format": "functional, Cavia porcellus"}, "[11]": {"experiment": "as §1, with “10%” for “90%”, “10^-5” for “10^-4”, “52” for “209”, “54 APD10” for “222 APD50”", "format": "functional, Cavia porcellus"}, "[12]": {"experiment": "as §1, with “10%” for “90%”, “10^-6” for “10^-4”, “52” for “209”, “54 APD10” for “222 APD50”", "format": "functional, Cavia porcellus"}, "[13]": {"experiment": "as §1, with “10^-5” for “10^-4”, “1” for “3.1”, “IKr channel” for “inward rectifier current”, “Sotalol” for “BaCl2”", "format": "functional, Cavia porcellus"}, "[14]": {"experiment": "as §1, with “10^-6” for “10^-4”, “1” for “3.1”, “IKr channel” for “inward rectifier current”, “Sotalol” for “BaCl2”", "format": "functional, Cavia porcellus"}, "[15]": {"experiment": "as §1, with “50%” for “90%”, “180” for “209”, “192” for “222”, “1” for “3.1”, “IKr channel” for “inward rectifier current”, “Sotalol” for “BaCl2”", "format": "functional, Cavia porcellus"}, "[16]": {"experiment": "(§2) Ionotropic effect in guinea pig ventricle papillary muscles assessed as lengthening of 25% repolarized cardiac action potential duration time at 10^-5 M by microelectrode technique relative to untreated control (reference value: 120 to 131 APD25 ms) in presence of 1 x 10^-6 M IKr channel blocker Sotalol", "format": "functional, Cavia porcellus"}, "[17]": {"experiment": "as §2, with “10%” for “25%”, “10^-4” for “10^-5”, “52” for “120”, “54 APD10” for “131 APD25”", "format": "functional, Cavia porcellus"}, "[18]": {"experiment": "as §2, with “10%” for “25%”, “52” for “120”, “54 APD10” for “131 APD25”", "format": "functional, Cavia porcellus"}, "[19]": {"experiment": "Ionotropic effect in guinea pig right ventricle papillary muscles assessed as contraction force at 10^-7 M by force transduction assay relative to untreated control (reference value: 100%) in presence of 1 x 10^-6 M IKr channel blocker Sotalol", "format": "functional, Cavia porcellus, Heart right ventricle"}, "[20]": {"experiment": "as §1, with “10^-5” for “10^-4”, “2” for “3.1”, “10^-5” for “10^-6”, “KATP channel” for “inward rectifier current”, “glibenclamide” for “BaCl2”", "format": "functional, Cavia porcellus"}, "[21]": {"experiment": "as §2, with “at 10^-6” for “at 10^-5”, “of 2” for “of 1”, “x 10^-5” for “x 10^-6”, “M KATP” for “M IKr”, “blocker glibenclamide” for “blocker Sotalol”", "format": "functional, Cavia porcellus"}, "[22]": {"experiment": "(§3) Ionotropic effect in guinea pig ventricle papillary muscles assessed as lengthening of 10% repolarized cardiac action potential duration time at 10^-4 M by microelectrode technique relative to untreated control (reference value: 52 to 54 APD10 ms) in presence of 2 x 10^-5 M KATP channel blocker glibenclamide", "format": "functional, Cavia porcellus"}, "[23]": {"experiment": "as §3, with “10^-7” for “10^-4”", "format": "functional, Cavia porcellus"}, "[24]": {"experiment": "Ionotropic effect in guinea pig right ventricle papillary muscles assessed as contraction force at 10^-5 M by force transduction assay relative to untreated control (reference value: 100%) in presence of 2 x 10^-5 M KATP channel blocker glibenclamide", "format": "functional, Cavia porcellus, Heart right ventricle"}, "[25]": {"experiment": "Ionotropic effect in guinea pig right ventricle papillary muscles assessed as contraction force at 10^-6 M by force transduction assay relative to untreated control (reference value: 100%) in presence of 2 x 10^-5 M KATP channel blocker glibenclamide", "format": "functional, Cavia porcellus, Heart right ventricle"}, "[26]": {"experiment": "Ionotropic effect in guinea pig ventricle papillary muscles assessed as lengthening of 90% repolarized cardiac action potential duration time at 10^-4 M by microelectrode technique relative to untreated control (reference value: 132 to 176 APD50 ms)", "format": "functional, Cavia porcellus, Papillary muscle"}, "[27]": {"experiment": "Ionotropic effect in guinea pig ventricle papillary muscles assessed as lengthening of 50% repolarized cardiac action potential duration time at 10^-6 M by microelectrode technique relative to untreated control (reference value: 132 to 176 APD50 ms)", "format": "functional, Cavia porcellus, Papillary muscle"}, "[28]": {"experiment": "Ionotropic effect in guinea pig ventricle papillary muscles assessed as lengthening of 25% repolarized cardiac action potential duration time at 10^-7 M by microelectrode technique relative to untreated control (reference value: 84 to 104 APD25 ms)", "format": "functional, Cavia porcellus, Papillary muscle"}, "[29]": {"experiment": "Ionotropic effect in guinea pig ventricle papillary muscles assessed as lengthening of 10% repolarized cardiac action potential duration time at 10^-5 M by microelectrode technique relative to untreated control (reference value: 37 to 47 […] ms)", "format": "functional, Cavia porcellus, Papillary muscle"}, "[30]": {"experiment": "Ionotropic effect in guinea pig ventricle papillary muscles assessed as lengthening of 10% repolarized cardiac action potential duration time at 10^-6 M by microelectrode technique relative to untreated control (reference value: 37 to 47 APD10 ms)", "format": "functional, Cavia porcellus, Papillary muscle"}, "[31]": {"experiment": "Ionotropic effect in guinea pig right ventricle papillary muscles assessed as contraction force at 10^-4 M by force transduction assay relative to untreated control (reference value: 100%)", "format": "functional, Cavia porcellus, Papillary muscle"}}}
{"compound": "CCCOCCOC(=O)C1=C(C)NC=C([N+](=O)[O-])C1c1ccccc1OC(F)F", "note": "(stereo unspecified)", "values": [{"measurement": "Activity", "setting": "[1]", "result": 120, "unit": "%"}, {"measurement": "Activity", "setting": "[2]", "result": 108, "unit": "%"}, {"measurement": "Activity", "setting": "[3]", "result": 26, "unit": "%"}, {"measurement": "Time", "setting": "[4]", "result": 267.9, "unit": "ms"}, {"measurement": "Time", "setting": "[5]", "result": 260.5, "unit": "ms"}, {"measurement": "Time", "setting": "[6]", "result": 231, "unit": "ms"}, {"measurement": "Time", "setting": "[7]", "result": 224, "unit": "ms"}, {"measurement": "Time", "setting": "[8]", "result": 210, "unit": "ms"}, {"measurement": "Time", "setting": "[9]", "result": 158, "unit": "ms"}, {"measurement": "Time", "setting": "[10]", "result": 61.36, "unit": "ms"}, {"measurement": "Time", "setting": "[11]", "result": 63.4, "unit": "ms"}, {"measurement": "Time", "setting": "[12]", "result": 60.9, "unit": "ms"}, {"measurement": "Time", "setting": "[13]", "result": 227.7, "unit": "ms"}, {"measurement": "Time", "setting": "[14]", "result": 224, "unit": "ms"}, {"measurement": "Time", "setting": "[15]", "result": 218.9, "unit": "ms"}, {"measurement": "Time", "setting": "[16]", "result": 133.6, "unit": "ms"}, {"measurement": "Time", "setting": "[17]", "result": 55.7, "unit": "ms"}, {"measurement": "Time", "setting": "[18]", "result": 54.6, "unit": "ms"}, {"measurement": "Activity", "setting": "[19]", "result": 85, "unit": "%"}, {"measurement": "Time", "setting": "[20]", "result": 265, "unit": "ms"}, {"measurement": "Time", "setting": "[21]", "result": 148, "unit": "ms"}, {"measurement": "Time", "setting": "[22]", "result": 65, "unit": "ms"}, {"measurement": "Time", "setting": "[23]", "result": 59.5, "unit": "ms"}, {"measurement": "Activity", "setting": "[24]", "result": 163, "unit": "%"}, {"measurement": "Activity", "setting": "[25]", "result": 120, "unit": "%"}, {"measurement": "Time", "setting": "[26]", "result": 256, "unit": "ms"}, {"measurement": "Time", "setting": "[27]", "result": 196, "unit": "ms"}, {"measurement": "Time", "setting": "[28]", "result": 112.7, "unit": "ms"}, {"measurement": "Time", "setting": "[29]", "result": 46, "unit": "ms"}, {"measurement": "Time", "setting": "[30]", "result": 41.4, "unit": "ms"}, {"measurement": "Activity", "setting": "[31]", "result": 190.8, "unit": "%"}]}
